Compound activity deposited in PubChem BioAssay by several laboratories.
ADAM10 inh = inhibitors of human ADAM10; O14672; recombinant ADAM10, EDANS/DABCYL FRET peptide cleavage, 3 h; inhibition, % at 7 µM; hit rate 0.62% among 370,000;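 active = inhibition above a per-campaign cutoff equal to the mean of compounds falling between control-based bounds plus 3 SD, cut at about 20% in these data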
ADAM17 inh = inhibitors of human ADAM17; P78536; recombinant ADAM17, EDANS/DABCYL FRET peptide cleavage; inhibition, % at 6.95 µM; hit rate 0.83% among 370,000; AID 720648;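 active = inhibition above the mean of compounds lying between control limits plus 3 SD, set per campaign, cut at about 8.5% in these data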
Target sequence (P78536 215-824 limits assumed): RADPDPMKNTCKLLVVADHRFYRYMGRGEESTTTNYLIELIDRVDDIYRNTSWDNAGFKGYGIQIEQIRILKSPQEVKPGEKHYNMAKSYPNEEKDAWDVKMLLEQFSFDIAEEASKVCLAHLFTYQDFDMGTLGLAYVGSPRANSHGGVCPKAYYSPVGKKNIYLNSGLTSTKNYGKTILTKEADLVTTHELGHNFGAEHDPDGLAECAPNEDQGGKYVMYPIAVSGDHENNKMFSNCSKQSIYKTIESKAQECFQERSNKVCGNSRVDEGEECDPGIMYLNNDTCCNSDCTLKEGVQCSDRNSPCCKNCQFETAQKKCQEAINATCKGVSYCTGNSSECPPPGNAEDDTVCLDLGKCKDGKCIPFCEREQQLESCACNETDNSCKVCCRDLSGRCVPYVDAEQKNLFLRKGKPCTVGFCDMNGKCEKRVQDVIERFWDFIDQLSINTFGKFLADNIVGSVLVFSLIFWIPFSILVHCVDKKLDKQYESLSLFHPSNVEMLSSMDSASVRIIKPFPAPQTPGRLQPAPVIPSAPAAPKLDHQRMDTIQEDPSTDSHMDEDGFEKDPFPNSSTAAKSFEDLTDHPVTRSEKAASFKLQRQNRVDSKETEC
MPTP inh = permeability transition pore inhibition; isolated mouse mitochondria, Ca2+ swelling absorbance, 30 min; hit rate 1.4% among 360,000; AID 602449; inhibition, % at 10 µM;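 active = inhibition of 50% or more, scaled per plate between neutral and stimulator controls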
Hep lipid drop = modulators of hepatic lipid droplet formation; AML12 mouse hepatocytes, oleate lipid droplets, BODIPY imaging; inhibition, % at 6.5 µM; hit rate 0.4% among 240,000; AID 1656;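 active = lipid droplet intensity inhibited by at least 50%, with more than 500 cells counted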
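System: AML12 hepatocytes (mouse). Probe or stimulus: oleic acid at 100 µM to induce lipid droplet formation. Times: overnight treatment with compound plus oleate. Detection: Image-based BODIPY and DAPI two-channel analysis. Evaluation: percent inhibition of filter-corrected integrated lipid droplet intensity per well.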
aDG glyco up = increases alpha dystroglycan glycosylation | Pro5-aDG cells, alpha-DG glycosylation AlphaScreen (IIH6); 0% Pro5, 100% B10-LARGE cell signal | activation, % at 10 µM | hit rate 0.22% among 360,000 | AID 624168;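 active = activation of at least 8% versus controls, or a plate z-score of at least 8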;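 also: Pro5 are CHO cells carrying HIG-tagged alpha-DG that lacks glycosylation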
V-ATPase pHluor = yeast V-ATPase proton transport regulation by pHLuorin; S. cerevisiae, pHLuorin cytosolic pH fluorescence; response, % at 10 µM; hit rate 0.37% among 350,000; AID 504577; in the data active = response mostly above about 7.3%, no sharp cut-off; inactive = mostly below about 5.4%; also: actives read high
ADAM10 counter = counter-screen for ADAM17 exosite inhibitors: inhibitors of human ADAM10; AID 743256; shares compounds with ADAM17 inh; hit rate 47% among 2,900; recombinant ADAM10, EDANS/DABCYL FRET peptide cleavage, 3 h; inhibition, % at 6.95 µM;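 active = mean inhibition over the triplicate runs exceeds the activity threshold set in the earlier primary screen, cut at about 20% in these data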
ADAM17 confirm = confirmation of inhibitors of human ADAM17. shares compounds with ADAM17 inh. hit rate 65% among 2,900. inhibition, % at 6.95 µM. recombinant ADAM17, EDANS/DABCYL QFRET peptide cleavage. AID 743257;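 active = mean inhibition across replicates above the hit cutoff set in the primary screen, cut at about 8.5% in these data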
Hits are given with their value; 0 = inactive; - = no result shown. This is a sample that favours compounds with a hit; in the whole collection about 3.1% have one here.

SMILES	ADAM10 inh	ADAM17 inh	MPTP inh	Hep lipid drop	aDG glyco up	V-ATPase pHluor	ADAM10 counter	ADAM17 confirm
Cc1cc(NS(=O)(=O)c2ccc(NC(=O)CSc3nnc(-c4cnccn4)n3-c3ccccc3)cc2)nc(C)n1	0	0	-	-	-	-	-	-
CCOC(=O)c1cc(NC(=O)Nc2ccccc2Cl)c(C)nc1C	0	0	0	0	0	0	-	-
COC(=O)C1CCCN(C(=O)C2CCN(S(=O)(=O)c3ccccc3[N+](=O)[O-])CC2)C1 (stereo unspecified)	0	0	-	-	-	-	-	-
Cc1ccc(S(=O)(=O)N/N=C/c2cccc3nccnc23)cc1	0	8.8	0	0	0	0	0	0
O=C(Nc1ccc([N+](=O)[O-])cc1)Nn1cnnc1	0	10	0	0	0	0	0	0
c1ccc2oc(SCc3cn4ccsc4n3)nc2c1	0	9.2	0	-	0	0	0	0
CCN(c1cccc(C(F)(F)F)c1)S(=O)(=O)c1ccc2c(c1)CCN2C(C)=O	0	8.7	0	0	0	0	20	11
Cc1ccc(CN(C(=O)c2ccccc2C)C2CCS(=O)(=O)C2)o1 (stereo unspecified)	0	0	0	0	0	0	-	-
CCCC[C@H]1C2CC(OC(=O)Nc3ccccc3Cl)C(C2)[C@H]2CCCCN21 (stereo partly specified)	0	0	-	-	-	-	-	-
CC1CN(C(=O)c2cccc(S(=O)(=O)N3CCN(c4ccc(F)cc4)CC3)c2)CC(C)O1 (stereo unspecified)	0	0	0	0	0	0	-	-
COc1ccc(S(=O)(=O)N2CCCOC2CNC(=O)C(=O)NCCO)cc1 (stereo unspecified)	0	10.0	0	-	0	0	0	9.4
CCOC(=O)c1c(-c2ccccc2)csc1NC(=O)CSc1nc(C)cc(C)n1	0	0	0	0	0	0	-	-
Cc1ccc(CNC(=O)c2cccc3c2C(=O)c2ccc(N4CCOCC4)cc2S3(=O)=O)cc1	0	0	0	-	0	0	-	-
Cc1nc(N)nc(N)c1Oc1ccc(Cl)cc1	0	0	0	-	0	0	-	-
COC(=O)c1oc2c(c1C)C(=O)CC(C)(C)C2	0	0	0	0	0	0	-	-
COc1ccc(Cc2nnc(SCC(=O)Nc3ccc(C)cc3)n(N)c2=O)cc1	0	9.8	0	-	0	0	0	0
O=C(NC(=S)NNC(=O)[C@H]1C[C@@H]1c1ccccc1)c1ccc(F)cc1	0	0	0	0	0	0	-	-
CCOc1ccc(N=Nc2c(=O)[nH]n3c(=O)cc(C)[nH]c23)cc1	0	10	0	-	0	0	0	12
Cc1ccc(C)c(S(=O)(=O)N(C)Cc2cccs2)c1	0	8.8	0	-	0	0	23	12
CCN(C[C@H]1[C@@H](c2ccc(C3=CCCC3)cc2)[C@H](CO)N1C(=O)c1cccnc1)S(=O)(=O)c1ccccc1[N+](=O)[O-]	0	0	-	-	-	-	-	-
CC(=O)n1c(-c2ccccc2)c(CO)c2ccccc21	0	0	0	-	0	0	-	-
Cc1ccccc1-c1nc(S(=O)(=O)c2ccc(Br)cc2)c(NCc2cccnc2)o1	0	9.9	0	0	0	0	0	25
O=C(COc1ccccc1Cl)Nc1cnn(Cc2ccccc2)c1	0	9.4	0	0	0	0	0	0
COc1ccc(F)cc1-c1cc(C(=O)NCc2cc(C(F)(F)F)cc(C(F)(F)F)c2)[nH]n1	0	12	0	-	0	-	0	0
O=C(NC1CCCCN(Cc2cccc(F)c2)C1=O)c1ccc(F)cc1 (stereo unspecified)	0	0	-	-	-	-	-	-
SMILES	ADAM10 inh	ADAM17 inh	MPTP inh	Hep lipid drop	aDG glyco up	V-ATPase pHluor	ADAM10 counter	ADAM17 confirm
CCc1ccc(N2CC(C)Cn3c2nc2c3c(=O)n(CCN3CCOCC3)c(=O)n2C)cc1 (stereo unspecified)	0	9.1	0	-	0	0	0	0
COCCOc1ccc(C(F)(F)F)cc1NC(=O)c1ccc(F)cc1	0	0	0	0	0	0	-	-
CCC(=O)N1CCc2cc(Br)c(S(=O)(=O)NCCCN(C)Cc3ccccc3)cc21	0	0	-	-	-	-	-	-
CC(=O)N1CCN(c2cc(-c3ccco3)nc3cc(-c4ccccc4)nn23)CC1	0	0	-	-	-	-	-	-
CC(C)C(=O)OCCCN1C(=O)CCC12CCC(c1ccccc1)CC2 (stereo unspecified)	0	0	-	-	-	-	-	-
CCCCCN1CCCCC(NC(=O)c2cc(OC)c(OC)c(OC)c2)C1=O (stereo unspecified)	0	0	-	-	-	-	-	-
C(#CC1=CCCCC1)CNCC1CC1	0	0	-	-	-	-	-	-
COc1ccccc1NS(=O)(=O)c1cc(NC(=O)CNC(=O)c2ccccc2)ccc1C	0	9.1	0	0	0	0	0	0
O=C1CCN(S(=O)(=O)c2ccccc2)CCN1CCOCc1cccc(F)c1	0	10	0	0	0	0	0	0
Cc1ccc(-c2csc3ncnc(N4CCN(Cc5ccccc5)CC4)c23)cc1	0	0	0	0	0	0	-	-
CCOC(=O)N1CCN(C(=O)C[C@H]2C[C@@]3(C(=O)OC)C(=C[C@H](C(C)(C)C)O[C@@H]3C)N(CCC3=CCCCC3)C2=O)CC1	0	10	-	-	-	-	0	0
COc1ccc(NCC(=O)Nc2ccc(Br)cc2F)c(OC)c1	0	10.3	0	0	0	0	26.9	9.3
COCCCNC(=O)Cn1nc(-c2ccccc2OC)ccc1=O	0	10	0	-	0	0	0	0
Cc1cccnc1NC(=O)c1ccc(Br)o1	0	8.6	0	-	0	0	0	0
Nc1nc(N(Cc2ccccc2)Cc2ccccc2)nc(C(F)(F)F)n1	0	9.1	0	-	0	0	0	8.9
C(=C\c1ccccc1)/CN1CCN(C(c2cccc3ccccc23)c2nnnn2Cc2ccccc2)CC1 (stereo unspecified)	0	12	0	-	0	-	23	9.6
CC(C)C[C@H]1CN([C@@H](Cc2ccc(O)cc2)CN2CCC[C@@H]2CN2C(=S)NC[C@@H]2Cc2ccccc2)C(=S)N1CCc1ccccc1	0	8.9	0	-	0	-	34	20
CC(C)CNS(=O)(=O)c1ccc(CCC(=O)Nc2cc(Cl)ccc2Oc2ccccc2)cc1	0	9.7	0	0	0	0	39	21
COc1cc(/C=C(\C#N)c2ccccn2)ccc1OCc1ccccc1	0	9.4	0	0	0	0	0	15.9
COc1cc(OC)cc(C(=O)NNC(=O)CNC(=O)c2cccs2)c1	0	9.2	0	-	0	0	0	0
CCOC(=O)c1c(C)n(-c2ccc(F)cc2)c2ccc(O)cc12	-	-	0	0	0	0	-	-
